A word on the pKi: it is the Ki on a negative log10 scale, so that one unit is a factor of ten. Broadly, the pIC50 is the negative decadic logarithm of the IC50, by convention in mol/L.

pIC50, pKi: −log10 of the molar value.

One data set deals with a different cell line. The note with it: cited from earlier work.
Data set [1] concerns human cannabinoid receptor CB1. The note with it: cited from earlier work.
Data set [2] deals with T1, CB1 receptor (Homo sapiens, UniProt P21554). In words: cAMP functional assay, forskolin-stimulated, CHO-K1 cells expressing CB1. The format is cell-based. The note with it: through CB1 receptor.
T1 sequence (P21554 whole entry): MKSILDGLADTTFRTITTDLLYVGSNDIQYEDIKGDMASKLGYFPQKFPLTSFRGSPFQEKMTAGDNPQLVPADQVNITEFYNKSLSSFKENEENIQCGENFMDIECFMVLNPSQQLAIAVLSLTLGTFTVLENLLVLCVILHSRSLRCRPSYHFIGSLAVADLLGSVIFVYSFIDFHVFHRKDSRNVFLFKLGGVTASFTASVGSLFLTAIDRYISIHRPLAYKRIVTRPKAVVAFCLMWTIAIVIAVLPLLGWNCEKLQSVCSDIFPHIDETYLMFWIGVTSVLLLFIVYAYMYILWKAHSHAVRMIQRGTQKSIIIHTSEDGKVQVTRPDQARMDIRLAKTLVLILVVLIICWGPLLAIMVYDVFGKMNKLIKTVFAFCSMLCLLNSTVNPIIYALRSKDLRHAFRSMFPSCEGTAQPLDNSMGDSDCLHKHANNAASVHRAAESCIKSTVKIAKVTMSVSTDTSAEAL
The target in data set [3] is T1, CB1 receptor. In words: Cannabinoid CB1 receptor binding assay. The conditions noted are these: read-out: CB1 Ki; human recombinant CB1 in HEK-293 cells, [3H]CP-55940 0.5 nM.
The target in data set [4] is T2, CB2 receptor (Homo sapiens, UniProt P34972). The data set can be described thus: Cannabinoid CB2 receptor binding assay. The conditions noted are these: read-out: CB2 Ki; human recombinant CB2 in HEK-293 cells, [3H]CP-55940 0.5 nM.
T2 sequence (P34972 whole entry): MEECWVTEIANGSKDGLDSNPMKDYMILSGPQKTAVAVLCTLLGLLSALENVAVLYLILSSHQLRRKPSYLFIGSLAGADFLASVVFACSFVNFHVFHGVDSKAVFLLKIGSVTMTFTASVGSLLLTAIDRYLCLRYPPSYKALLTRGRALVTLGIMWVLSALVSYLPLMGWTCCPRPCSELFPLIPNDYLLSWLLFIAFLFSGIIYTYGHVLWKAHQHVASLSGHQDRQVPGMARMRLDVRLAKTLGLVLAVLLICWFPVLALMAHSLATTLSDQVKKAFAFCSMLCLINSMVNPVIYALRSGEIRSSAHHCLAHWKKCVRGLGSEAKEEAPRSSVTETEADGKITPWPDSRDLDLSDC
In data set [5] the test system is NO production in RAW 264.7 mouse macrophage cells. In words: NO assay in LPS-induced RAW 264.7 macrophages. In kind it is cell-based. The conditions noted are these: read-out: IC50, inhibition of NO production; LPS-induced RAW 264.7, 24 h. In short, it runs like this:
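Mouse RAW 264.7 cells in DMEM with 10% FBS, 5% CO2, seeded at 2 × 10^4 cells/well. After 24 h, test compound or solvent control (1% EtOH) was added, then LPS (0.5 μg/mL). Medium nitrite was measured after 24 h by Griess reagent: sulfanilamide, then naphthylethylenediamine-HCl, 5 min each at RT in the dark, A540. Quantified against a 0–100 μM nitrite standard curve; duplicates.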

Data set [6] has as its target T3, fatty acid amide hydrolase (FAAH) (Homo sapiens, UniProt O00519).
T3 sequence (O00519 1-579): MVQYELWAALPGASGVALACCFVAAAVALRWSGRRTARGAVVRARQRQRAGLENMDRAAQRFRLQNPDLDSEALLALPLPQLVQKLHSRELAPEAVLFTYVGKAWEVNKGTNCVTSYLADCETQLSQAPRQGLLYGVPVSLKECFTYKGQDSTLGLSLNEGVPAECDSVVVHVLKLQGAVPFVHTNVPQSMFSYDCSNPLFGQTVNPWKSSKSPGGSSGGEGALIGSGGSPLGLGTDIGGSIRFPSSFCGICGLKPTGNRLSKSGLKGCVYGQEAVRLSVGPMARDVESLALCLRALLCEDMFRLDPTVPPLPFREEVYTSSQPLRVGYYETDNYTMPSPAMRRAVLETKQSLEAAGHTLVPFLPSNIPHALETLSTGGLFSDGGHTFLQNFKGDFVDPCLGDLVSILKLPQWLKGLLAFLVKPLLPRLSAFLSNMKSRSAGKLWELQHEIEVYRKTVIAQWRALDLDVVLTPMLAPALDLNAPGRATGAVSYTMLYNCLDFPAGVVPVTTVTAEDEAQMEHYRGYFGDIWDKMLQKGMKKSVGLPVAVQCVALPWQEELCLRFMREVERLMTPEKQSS
The data set can be described thus: FAAH inhibitor enzyme assay. The format is biochemical. The conditions noted are these: tested at 10 and 100 μM. In short, it runs like this:
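Kit FAAH enzyme was preincubated in assay buffer with the test compound (10 and 100 μM) or solvent control. The reaction was started with AMC arachidonoyl amide substrate (20 μM final) and run for 30 min at 37 °C. Fluorescence was read at ex 350 nm / em 455 nm.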

Another data set concerns MCF7 breast cancer cells. In words: Cell viability assay. The format is cell-based. The note with it: up to 100 μM, 48 h, MTT. In short, it runs like this: (§1)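 Cells grown in DMEM with 10% FBS at 37 °C, 5% CO2. Seeded at 10,500 cells/well (MCF7) or 11,000 cells/well (HT-29). After 24 h, treated with various concentrations of the test compound or solvent control (1% EtOH). Viability was read by MTT after 48 h.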

Data set [7] relates to HT-29 colon adenocarcinoma cells. In words: Cell viability assay. In kind it is cell-based. The note with it: 48 h, MTT. In short, it runs like this: as §1
The target of data set [8] is T2, CB2 receptor. The data set can be described thus: cAMP functional assay, forskolin-stimulated, CHO-K1 cells expressing CB2. The format is cell-based. The note with it: through CB2 receptor.
The next data set concerns RAW 264.7 cells. The data set can be described thus: Cellular viability of RAW 264.7 macrophages. In kind it is cell-based, mouse. The note with it: RAW 264.7, up to 25 μM.

As for `CCCCCCCCCCCCC/C=C/CCC(=O)N(C)[C@H](CO)COC` [Compound 4, serinolamide A], the Cytotoxic properties entry in the data set on a different cell line was “showed some cytotoxic properties”. Moreover, the “Selectivity for the CB1 receptor over CB2” value in [1] (human CB1 vs CB2 binding) is “more than 5 fold”. Moreover, the pKi in [1] (read-out: CB1 Ki, human CB1) is 5.89.

Take `CCCCCCCCCCCCC/C=C/CCC(=O)N[C@H](CO)COC` [Compound 5, Serinolamide B]: the “Functional mode at CB1 (inhibition of forskolin-stimulated cAMP accumulation)” value at CB1 receptor [2] is “cannabinoid receptor agonists”. In addition, the pKi on CB1 receptor [3] was 4.79; on CB2 receptor [4] it was 5.28. In addition, the pIC50 in data set [5] is less than 4.60. Moreover, in data set [6], the FAAH inhibition result is given as “no considerable inhibitory effects”. The “Cytotoxicity against MCF7” value in the data set with MCF7 breast cancer cells was “failed to show significant cytotoxicity”. The “Cytotoxicity against HT-29” value in data set [7] (up to 100 μM) is listed as “failed to show significant cytotoxicity”. For the same compound, on CB2 receptor [8], the “Functional mode at CB2 (inhibition of forskolin-stimulated cAMP accumulation)” value is reported as “cannabinoid receptor agonists”.

As for `CCCCCCC[C@@H](C/C=C/CCC(=O)N(C)C/C(=C/Cl)C/C(=C\C(=O)N1CC(O)CC1=O)OC)OC` (stereo partly shown) [Compound 6, malyngamide B], the “Functional mode at CB1 (inhibition of forskolin-stimulated cAMP accumulation)” value on CB1 receptor [2] is “cannabinoid receptor agonists”. For the same compound, the pKi at CB1 receptor [3] is 5.44; on CB2 receptor [4], 5.59. The “Effect on cellular viability” value with RAW 264.7 cells is “without affecting cellular viability”. Besides, the pIC50 is 5.21 in [5] and 4.59 in [7] (read-out: IC50, cytotoxicity to HT-29 cells). Also, in [6], the FAAH inhibition entry was “no considerable inhibitory effects”. Besides, the “Functional mode at CB2 (inhibition of forskolin-stimulated cAMP accumulation)” value at CB2 receptor [8] is “cannabinoid receptor agonists”.

The values above are taken from paper PMC3748600 (Chembiochem : a European journal of chemical biology, 2012).
